Sampled rows, rich in hits. Any-hit rate of the full collection: about 1.8%.
Hck Nef HTS – inhibitors of Nef-activated human Hck kinase, primary screen, biochemical, Z-Lyte FRET, 384-well, Hck-YEEI | 0.68% of 220,000 active | Tyrosine-protein kinase HCK (Homo sapiens), P08631 | inhibition, % at 20 µM | Recombinant Hck-YEEI plus Nef, Z-Lyte FRET kinase assay;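 active = Hck-Nef kinase inhibition above about 50%, limit read from the data; inactive = inhibition below that limit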
Runt-CBFb FRET – inhibitors of RUNX1 Runt–CBFb binding, primary screen, biochemical, FRET, Cerulean-Runt, Venus-CBFb, uHTS. Runt-related transcription factor 1 (Homo sapiens) + Core-binding factor subunit beta …. Cerulean-Runt/Venus-CBFb FRET ratio 530/480, 1 h. inhibition, % at 20 µM. 0.46% of 220,000 active. AID 1496, 2009;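 active = inhibition over about 50% at 20 µM in the single-dose screen, limit read from the data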
Target sequence (Q01196 whole entry, looked up): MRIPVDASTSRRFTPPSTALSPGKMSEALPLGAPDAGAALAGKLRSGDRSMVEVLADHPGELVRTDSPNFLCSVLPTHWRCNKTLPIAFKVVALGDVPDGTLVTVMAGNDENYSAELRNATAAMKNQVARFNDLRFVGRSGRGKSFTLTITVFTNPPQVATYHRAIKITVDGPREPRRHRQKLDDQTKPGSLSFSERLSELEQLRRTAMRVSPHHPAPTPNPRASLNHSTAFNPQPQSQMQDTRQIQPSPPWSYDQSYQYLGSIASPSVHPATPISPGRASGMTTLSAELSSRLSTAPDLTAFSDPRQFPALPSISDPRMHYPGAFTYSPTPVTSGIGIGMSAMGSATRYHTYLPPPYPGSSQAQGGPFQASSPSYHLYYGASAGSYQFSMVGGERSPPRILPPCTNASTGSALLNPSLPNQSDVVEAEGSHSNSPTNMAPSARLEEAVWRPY
Target sequence (Q13951 whole entry, looked up): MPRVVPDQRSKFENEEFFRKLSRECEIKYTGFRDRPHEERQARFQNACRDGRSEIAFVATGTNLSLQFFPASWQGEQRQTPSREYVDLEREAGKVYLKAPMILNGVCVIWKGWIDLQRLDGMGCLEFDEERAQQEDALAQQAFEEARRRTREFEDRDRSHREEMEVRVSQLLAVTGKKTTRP
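test system = Cerulean-tagged RUNX1 Runt domain (FRET donor) fusion protein | reagent = Venus-CBFb binding partner, 100 nM | incubation = protein complex preformed 1 h, compound exposure 1 h, room temperature, dark | detection = FRET fluorescence | read-out basis = loss of energy transfer signal | controls = 5 µM unlabeled CBFb as full-inhibition high control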
RanGTP-Imp inh – inhibitors of RanGTP-importin-beta interaction, primary screen, biochemical, FRET, CFP-Ran, YFP-importin-beta, homogeneous. 1.1% of 300,000 active. Ran GTPase (GTP-bound) - importin-beta complex. cell-free CFP-Ran/YFP-importin-beta FRET ratio. inhibition, % (no concentration beside the values). AID 2216, 2009;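 active = more than half of the replicate wells show a fall in the fluorescence ratio signal beyond about 16%, limit read from the data, passing the limit was not always enough; inconclusive = exactly half of the replicate wells pass the set limit; inactive = fewer than half of replicates pass the limit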
Runt-SMMHC FRET – inhibitors of RUNX1 Runt–CBFb-SMMHC binding, primary screen, biochemical, FRET, Cerulean-Runt, Venus-CBFb-SMMHC, uHTS. Runt-related transcription factor 1 (Homo sapiens) + Core-binding factor subunit beta …. Cerulean-Runt/Venus-CBFb-SMMHC FRET ratio 530/480, 1 h. inhibition, % at 20 µM. 0.74% of 220,000 active. AID 1434, 2008;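 active = mean inhibition across duplicate retests at 20 µM reaching about 50%, limit read from the data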;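 note: inhibitors lower the FRET ratio by blocking Runt binding to CBFb-SMMHC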
YIC counter – YIC intramolecular FRET probe signal interference, dose response, counter-screen for RanGTP-importin-beta inhibitor project, biochemical, fluorescence FRET. shares compounds with RanGTP-Imp inh. Purified YIC probe, intramolecular FRET ratio YFP/CFP. IC50, µM. 40% of 1,000 active;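 active = fitted half-maximal inhibitory concentration no more than tenfold above the top dose tested; inconclusive = flat fit with 30 to 70% activity, or poor fit; inactive = half-maximal concentration beyond tenfold above the top dose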
Hck-Nef confirm – retest of Hck:Nef kinase inhibitor hits, confirmation, biochemical, Z-Lyte FRET, 384-well, p-Tyr peptide counterscreen | shares compounds with Hck Nef HTS | AID 463188, 2010 | Recombinant Hck-YEEI:Nef, Z-Lyte FRET kinase assay | 28% of 1,300 active | calls only at 10 µM;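 active = average inhibition of at least 50%, with Z-scores no higher than 3 in both the phospho-tyrosine peptide and fluorescence counterscreens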
Large screens that a line does not name were inactive (follow-up assays come after a bar, where shown).

O=C(CN1CCN(C/C=C/c2ccccc2)CC1)NC(=O)NC1CCCCC1	RanGTP-Imp inh 29 | YIC counter inactive
Cn1c(=O)cc(N2CCCCC2)[nH]c1=O	RanGTP-Imp inh 19 | YIC counter inactive
O=C(OCC#CCSc1nc2ccccc2s1)c1ccco1	none
Cc1ccc(C2C=C(c3ccccc3)Nc3ncnn32)cc1 (stereo unspecified)	none (no result: Hck Nef HTS, Runt-CBFb FRET, Runt-SMMHC FRET)
C=CCN=c1scc(-c2ccco2)n1/N=C/c1ccc(O)c(O)c1O	Hck Nef HTS 56.0 | Hck-Nef confirm inactive
Oc1ccc(/C=N/Nc2ccc3ccccc3c2)c(O)c1	RanGTP-Imp inh 16.4 | YIC counter inactive
CCCCC1C2=C(CC(C)(C)CC2=O)OC2=C1C(=O)CC(C)(C)C2	none
COc1ccc(CC(=O)Nc2c3c(nn2C(C)(C)C)CS(=O)(=O)C3)cc1OC	none (no result: Hck Nef HTS, Runt-CBFb FRET, Runt-SMMHC FRET)
O=c1cc(CN2CCN(S(=O)(=O)c3ccc4c(c3)OCCO4)CC2)c2ccc(O)cc2o1	Runt-CBFb FRET 102, RanGTP-Imp inh 46, Runt-SMMHC FRET 102 | YIC counter 6.9
CC(C)CC(=O)NC(C)C(c1cccs1)N1CCOCC1 (stereo unspecified)	none
CCOC(=O)C1=C(N)OC2=C(C(=O)CCC2)C1c1sccc1C (stereo unspecified)	RanGTP-Imp inh 23 | YIC counter inactive
CCCCCN(C(=O)CN(C)Cc1ccc(OC)cc1OC)c1c(N)n(CCCC)c(=O)[nH]c1=O	RanGTP-Imp inh 19.6 | YIC counter inactive
Cc1cc(-c2ccccc2)c2c(n1)sc1c(O)cc(=O)[nH]c12	none
CC(C)OC(=O)C(C#N)c1nc2ccccc2nc1N1CCCC1 (stereo unspecified)	none
Cc1cccc2sc(NC(=O)CN3C(=O)NC4(CCCC4)C3=O)nc12	none (no result: Hck Nef HTS, Runt-CBFb FRET, Runt-SMMHC FRET)
CCOC(=O)c1ccc2[nH]cc(C(C)=O)c(=O)c2c1	RanGTP-Imp inh 20.8 | YIC counter 14
Nc1nonc1-n1nnc(C(=O)N/N=C/c2ccccc2)c1CSc1ccc(Cl)cc1	RanGTP-Imp inh 17.3 | YIC counter inactive
COc1ccc(-n2c(C)cc(/C=C3\SC(=S)NC3=O)c2C)cc1	none
O=C(NCc1ccc(C(F)(F)F)cc1)C1CC(c2ccc(C(F)(F)F)cc2)=NO1 (stereo unspecified)	none (no result: Hck Nef HTS, Runt-CBFb FRET, Runt-SMMHC FRET)
Cc1ccc(C2=NOC(=O)/C2=C\C=C\c2ccccc2)cc1	Hck Nef HTS 56.0 | Hck-Nef confirm inactive
CCCCN(C)CC(O)Cn1cc(/C=C/C(=O)c2cccs2)c2ccccc21 (stereo unspecified)	none
Cc1ccc(/C=C2/C(=O)c3ccc(C(=O)O)cc3C2=O)o1	RanGTP-Imp inh 19 | YIC counter inactive
O=[N+]([O-])c1cc(S(=O)(=O)N2CCOCC2)ccc1N1CCCC1	none
COc1ccccc1CNC(=O)c1nn(C)c2c1CS(=O)(=O)c1ccccc1-2	none (no result: Hck Nef HTS, Runt-CBFb FRET, Runt-SMMHC FRET)
CC(=O)c1sc2nc(C)c3c(c2c1N)CCCC3	RanGTP-Imp inh 31.5, Runt-SMMHC FRET 89.8 | YIC counter 14.4
CC(C)(CCO)Nc1ncnc2onc(-c3ccc(F)cc3)c12	none (no result: Hck Nef HTS, Runt-CBFb FRET, Runt-SMMHC FRET)
COc1ccc(C(=O)Nc2ccc(S(=O)(=O)Nc3onc(C)c3C)cc2)cc1	RanGTP-Imp inh 27.1 | YIC counter inactive
CCOC(=O)c1c(C)[nH]c(C(=O)NCc2ccco2)c1C	none
COc1ccc(C(=O)N/C(=C\c2ccccc2)C(=O)NC(CC(C)C)C(=O)O)cc1 (stereo unspecified)	Hck Nef HTS 59.7, RanGTP-Imp inh inconclusive | Hck-Nef confirm inactive
Fc1cccc(NC(=S)NCc2cccnc2)c1	none
Cc1ccccc1Cn1nnc(-c2cccc(C(=O)O)c2)n1	RanGTP-Imp inh 16.4 | YIC counter inactive
CC(C)[C@H]1CN(C)CCN1Cc1cn(C)nc1-c1cccc(Cl)c1	none
O=C(/C=C/c1ccc[nH]1)c1ccccc1	RanGTP-Imp inh 22.8 | YIC counter 31.6
CC(=O)N1CCc2c(sc(NC(=O)CCS(=O)(=O)c3ccccc3)c2C(N)=O)C1	none (no result: Hck Nef HTS, Runt-CBFb FRET, Runt-SMMHC FRET)
CCOc1ccc2nc(SCC(=O)NCc3ccc4c(c3)OCO4)[nH]c2c1	RanGTP-Imp inh 29.7 | YIC counter inactive
Cc1ccc2nc(N3CCN(C(=O)c4ccc(F)cc4)CC3)c(C#N)cc2c1	RanGTP-Imp inh 22.3 (no result: Hck Nef HTS, Runt-CBFb FRET, Runt-SMMHC FRET) | YIC counter 25.1
CC(C)C[C@H]1COCCS(=O)(=O)N1Cc1cccc(F)c1	none (no result: Hck Nef HTS, Runt-CBFb FRET, Runt-SMMHC FRET)
Cc1ccc(/C(O)=C2\C(=O)C(=O)N(Cc3cccnc3)C2c2ccccc2[N+](=O)[O-])cc1 (stereo unspecified)	none
Cc1nc2[nH]c(=O)c3c(n2n1)NC1=C(C(=O)CC(C)(C)C1)C3c1ccccc1 (stereo unspecified)	Runt-CBFb FRET 77.7, RanGTP-Imp inh 49.3, Runt-SMMHC FRET 136.1 | YIC counter 4.3
Cc1ccc(/C=C2\SC(=S)N(/N=C/c3cc([N+](=O)[O-])ccc3O)C2=O)o1	Hck Nef HTS 141.6 | Hck-Nef confirm active
COc1ccc(OC(=O)C2CC(=O)N(c3ccc(C)cc3)C2)cc1 (stereo unspecified)	RanGTP-Imp inh 22 | YIC counter inactive
C=CCS/C(N)=N\N=C\c1c(O)ccc2ccccc12	none
CC(=O)Nc1ccc(/C=N/N2CCCCC2)cc1	none
Cc1cc(C)cc(OCC(=O)OC/C(O)=C(\C#N)c2nc3ccccc3[nH]2)c1	none
O=C(Nc1ccc(N2CCOCC2)nc1)c1ccccc1Cl	none
CN(C)/C=C1\C(=O)ON=C1c1ccccc1	none
O=C(O)c1ccccc1P(=O)(c1ccccc1)c1ccccc1	RanGTP-Imp inh 16 | YIC counter inactive
Cc1cccc(NC(=O)c2cc3c(s2)-c2c(C)cccc2OC3)n1	Hck Nef HTS 87.0, RanGTP-Imp inh 29.7 | YIC counter 7.29
CC(Oc1ccc(Cl)cc1Cl)C(=O)Nc1ncccn1 (stereo unspecified)	none

Compound activity from PubChem BioAssay.
